Columns and labels:
[1] = Inhibitory activity by measuring its ability to displace [3H]glycine from glycine receptor in rat brain; assay type: tissue-based
Rattus norvegicus [2] = assay: Tested for antineophobic activity using the elevated plus maze test administered at 58 umol/kg perorally in rats; assay type: functional
[3] = molecular target: GABA-A receptor; anion channel; assay: Inhibitory activity at GABA A receptor, measured by the ability to displace [35S]TBPS from GABA A receptor in rat brain; assay type: tissue-based
[4] = molecular target: GABA-A receptor; anion channel; assay: Inhibitory activity at GABA A receptor, measured by the ability to displace [3H]GABA from GABA A receptor in rat brain; assay type: tissue-based
[5] = Inhibitory activity by measuring its ability to displace [3H]spiperone from dopamine or serotonin 5-HT-1 receptors in rat brain; assay type: tissue-based
[6] = molecular target: T1, Gastrin/cholecystokinin type B receptor (Rattus norvegicus, UniProt P30553); assay: Inhibitory activity by measuring its ability to displace [3H]L-365260 from cholecystokinin receptor in rat brain; assay type: tissue-based
T1 sequence (P30553 whole entry): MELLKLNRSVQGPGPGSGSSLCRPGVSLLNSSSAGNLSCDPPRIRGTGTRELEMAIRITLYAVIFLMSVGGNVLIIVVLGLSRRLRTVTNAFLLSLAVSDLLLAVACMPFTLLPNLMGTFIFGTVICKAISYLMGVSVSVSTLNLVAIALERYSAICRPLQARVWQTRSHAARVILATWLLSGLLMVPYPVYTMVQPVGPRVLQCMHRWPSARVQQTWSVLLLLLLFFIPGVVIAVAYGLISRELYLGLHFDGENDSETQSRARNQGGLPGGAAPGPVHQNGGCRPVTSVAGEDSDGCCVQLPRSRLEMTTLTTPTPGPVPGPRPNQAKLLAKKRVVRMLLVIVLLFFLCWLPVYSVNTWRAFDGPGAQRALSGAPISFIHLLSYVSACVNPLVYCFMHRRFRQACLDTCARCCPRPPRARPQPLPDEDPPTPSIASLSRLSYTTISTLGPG

[7] = molecular target: GABA-A receptor; anion channel; assay: Inhibitory activity at GABA A receptor, measured by the ability to displace [3H]flumazenil from GABA A receptor in rat brain; assay type: tissue-based
[8] = molecular target: Adrenergic receptor alpha; assay: Displacement of [3H]clonidine from alpha-adrenergic receptor in rat brain; assay type: tissue-based
Glutamate NMDA receptor = assay: Inhibitory activity by measuring its ability to displace [3H]-MK-801 from glutamate(NMDA) receptor in rat brain; assay type: tissue-based
[9] = molecular target: Adrenergic receptor alpha; assay: Inhibitory activity by measuring its ability to displace [3H]WB-4101 from alpha-adrenergic receptor in rat brain; assay type: tissue-based
Translocator protein = Translocator protein (Rattus norvegicus, UniProt P16257); assay: Binding affinity against mitochondrial DBI complex (peripheral benzodiazepine receptor) using primary cultures of glial cells
Sequence of Translocator protein (P16257 whole entry, looked up): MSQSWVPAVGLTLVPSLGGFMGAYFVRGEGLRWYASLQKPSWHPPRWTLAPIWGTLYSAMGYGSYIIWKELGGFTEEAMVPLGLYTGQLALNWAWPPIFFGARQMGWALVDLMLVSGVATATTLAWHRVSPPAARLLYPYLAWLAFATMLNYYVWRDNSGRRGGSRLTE
Outline: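 Glia from cerebella of 8-day-old Sprague–Dawley rat pups, trypsin-dissociated and grown 14 days (~95% astroglia). Cells lysed in 50 mM Hepes pH 7.4, 4 μg protein per tube. Incubated with [3H]4'-chlorodiazepam and competitor for 90 min at 4 °C, then filtered. Nonspecific binding defined with 10 μM 4'-chlorodiazepam. Triplicate competition curves; IC50 by nonlinear regression, converted to Ki (Bylund–Yamamura).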

Adrenergic receptor beta = Adrenergic receptor beta (Rattus norvegicus, UniProt P18090+P10608+P26255); assay: Inhibitory activity by measuring its ability to displace [125I]pindolol from beta-adrenergic receptor in rat brain; assay type: tissue-based
[10] = Inhibitory activity at GABA B receptor, measured by the ability to displace [3H]baclofen from GABA B receptor in rat brain; assay type: tissue-based
[11] = Tested for inhibitory activity by measuring its ability to displace [3H]AMPA from glutamate (non-NMDA) receptor in rat brain; assay type: tissue-based
Cannabinoid receptor 1 = Cannabinoid receptor 1 (Rattus norvegicus, UniProt P20272); assay: Inhibitory activity, measured by displacement [3H]CP-55940 from cannabinoid receptor (CB1) in rat brain; assay type: tissue-based
Sequence of Cannabinoid receptor 1 (P20272 whole entry): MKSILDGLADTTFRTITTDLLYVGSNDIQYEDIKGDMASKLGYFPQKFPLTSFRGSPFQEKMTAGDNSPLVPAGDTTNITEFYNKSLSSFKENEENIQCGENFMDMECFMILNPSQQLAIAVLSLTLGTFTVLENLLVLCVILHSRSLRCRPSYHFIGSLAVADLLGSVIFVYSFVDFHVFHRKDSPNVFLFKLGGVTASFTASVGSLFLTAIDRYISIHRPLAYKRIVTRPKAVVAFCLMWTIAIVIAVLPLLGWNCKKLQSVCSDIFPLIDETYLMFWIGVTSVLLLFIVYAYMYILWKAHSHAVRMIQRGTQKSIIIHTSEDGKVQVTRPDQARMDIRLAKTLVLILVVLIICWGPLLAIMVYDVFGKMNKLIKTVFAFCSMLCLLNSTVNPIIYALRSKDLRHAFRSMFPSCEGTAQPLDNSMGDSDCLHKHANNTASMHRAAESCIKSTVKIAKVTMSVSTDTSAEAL

[12] = molecular target: GABA-A receptor; anion channel; assay: Inhibitory activity at GABA A receptor, measured by the ability to displace [3H]zolpidem from GABA A receptor in rat brain; assay type: tissue-based
[13] = molecular target: Adrenergic receptor alpha; assay: Inhibitory activity by measuring its ability to displace [3H]clonidine from alpha-adrenergic receptor in rat brain; assay type: tissue-based
Rattus norvegicus [14] = assay: Tested for antineophobic activity using the elevated plus maze test administered at 55 umol/kg perorally in rats; assay type: functional
Rattus norvegicus [15] = assay: Tested for antineophobic activity using the elevated plus maze test administered at 51 umol/kg perorally in rats; assay type: functional
[16] = molecular target: Sigma receptor (Rattus norvegicus); assay: Tested for inhibitory activity by measuring its ability to displace [3H]3-PPP from sigma receptor in rat brain
[17] = molecular target: Serotonin 2 (5-HT2) receptor (Rattus norvegicus); assay: Inhibitory activity by measuring its ability to displace [3H]ketanserin from serotonin receptor in rat brain
Opioid receptor = Opioid receptor (Rattus norvegicus, UniProt P33533+P34975+P33535); assay: Inhibition of [3H]naxolone binding to opiate receptors in rat brain; assay type: tissue-based
Rattus norvegicus [18] = assay: Tested for antineophobic activity using the elevated plus maze test administered at 78 umol/kg perorally in rats; assay type: functional
Rattus norvegicus [19] = assay: Tested for antineophobic activity using the elevated plus maze test administered at 53 umol/kg perorally in rats; assay type: functional

What does the source list for `CCCCCCN(CCCCCC)C(=O)Cc1c2n(c3ccccc13)Cc1ccccc1-2`?
IC50 [1]: > 1000 nM; No. of entries (Rattus norvegicus [2]): 2; Time (Rattus norvegicus [2]): 6.4%; IC50 [3]: > 1000 nM; IC50 [4]: > 1000 nM; IC50 [5]: > 1000 nM; IC50 [6]: > 1000 nM; IC50 [7]: > 1000 nM; IC50 [8]: > 1000 nM; IC50 (Glutamate NMDA receptor): > 1000 nM; IC50 [9]: > 1000 nM; Ki (Translocator protein): 7.7 nM; IC50 (Adrenergic receptor beta): > 1000 nM; IC50 [10]: > 1000 nM; IC50 [11]: > 1000 nM; IC50 (Cannabinoid receptor 1): > 1000 nM; IC50 [12]: > 1000 nM

What does the source list for `CCCCCCN(CCCCCC)C(=O)Cc1c(-c2ccccc2)[nH]c2ccc(Cl)cc12`?
IC50 [13]: > 1000 nM; IC50 [1]: > 1000 nM; IC50 [3]: > 1000 nM; IC50 [4]: > 1000 nM; IC50 [5]: > 1000 nM; IC50 [6]: > 1000 nM; IC50 [7]: > 1000 nM; IC50 (Glutamate NMDA receptor): > 1000 nM; IC50 [9]: > 1000 nM; Ki (Translocator protein): 4.1 nM; IC50 (Adrenergic receptor beta): > 1000 nM; IC50 [10]: > 1000 nM; IC50 [11]: > 1000 nM; IC50 (Cannabinoid receptor 1): > 1000 nM; No. of entries (Rattus norvegicus [14]): 2.3; Time (Rattus norvegicus [14]): 4.3%; IC50 [12]: > 1000 nM

Which IC50 [13] does the source give for `CCCCCCN(CCCCCC)C(=O)Cc1c(-c2ccc(Cl)cc2)[nH]c2ccc(Cl)cc12` here?
Its IC50 is over 1000 nM.

And the IC50 [1]?
Its IC50 is over 1000 nM.

What about the IC50 [3] of the same molecule?
The IC50 was over 1000 nM.

And the IC50 [4]?
Its IC50 is over 1000 nM.

What about the IC50 [5] of the same molecule?
The IC50 was over 1000 nM.

What about the IC50 [6] of the same molecule?
The IC50 was over 1000 nM.

What about the IC50 [7] of the same molecule?
The IC50 was over 1000 nM.

And the IC50 (Glutamate NMDA receptor)?
The IC50 was over 1000 nM.

And the No. of entries (Rattus norvegicus [15])?
Its No. of entries is 2.3.

And the Time (Rattus norvegicus [15])?
Its Time is 5.3%.

And the IC50 [9]?
Its IC50 is over 1000 nM.

And the Ki (Translocator protein)?
Its Ki is 3.6 nM.

What about the IC50 (Adrenergic receptor beta) of the same molecule?
The IC50 was over 1000 nM.

And the IC50 [10]?
The IC50 was over 1000 nM.

What about the IC50 [11] of the same molecule?
Its IC50 is over 1000 nM.

What about the IC50 (Cannabinoid receptor 1) of the same molecule?
Its IC50 is over 1000 nM.

And the IC50 [16]?
The IC50 was over 1000 nM.

And the IC50 [17]?
The IC50 was over 1000 nM.

And the IC50 [12]?
Its IC50 is over 1000 nM.

And the IC50 (Opioid receptor)?
The IC50 was over 1000 nM.

With `CCCN(CCC)C(=O)Cc1cn(Cc2ccc(Br)cc2)c2ccccc12` as the molecule, how does the IC50 [13] read?
The IC50 was over 1000 nM.

What about the IC50 [1] of the same molecule?
Its IC50 is over 1000 nM.

And the No. of entries (Rattus norvegicus [2])?
The No. of entries was 0.6.

And the Time (Rattus norvegicus [2])?
Its Time is 1%.

And the IC50 [3]?
The IC50 was over 1000 nM.

And the IC50 [4]?
Its IC50 is over 1000 nM.

What about the IC50 [5] of the same molecule?
Its IC50 is over 1000 nM.

What about the IC50 [6] of the same molecule?
The IC50 was over 1000 nM.

And the IC50 [7]?
The IC50 was over 1000 nM.

And the IC50 (Glutamate NMDA receptor)?
Its IC50 is over 1000 nM.

And the IC50 [9]?
Its IC50 is over 1000 nM.

And the Ki (Translocator protein)?
Its Ki is 200 nM.

What about the IC50 (Adrenergic receptor beta) of the same molecule?
The IC50 was over 1000 nM.

And the IC50 [10]?
The IC50 was over 1000 nM.

And the IC50 [11]?
Its IC50 is over 1000 nM.

And the IC50 (Cannabinoid receptor 1)?
The IC50 was over 1000 nM.

What about the IC50 [12] of the same molecule?
Its IC50 is over 1000 nM.

With `O=C(Cc1c(-c2ccccc2)[nH]c2ccccc12)N1CCCCC1` as the molecule, how does the IC50 [13] read?
Its IC50 is over 1000 nM.

What about the IC50 [1] of the same molecule?
The IC50 was over 1000 nM.

And the IC50 [3]?
Its IC50 is over 1000 nM.

And the IC50 [4]?
Its IC50 is over 1000 nM.

What about the IC50 [5] of the same molecule?
The IC50 was over 1000 nM.

And the IC50 [6]?
Its IC50 is over 1000 nM.

And the IC50 [7]?
The IC50 was over 1000 nM.

And the IC50 (Glutamate NMDA receptor)?
The IC50 was over 1000 nM.

And the IC50 [9]?
Its IC50 is over 1000 nM.

What about the No. of entries (Rattus norvegicus [18]) of the same molecule?
Its No. of entries is 2.3.

What about the Time (Rattus norvegicus [18]) of the same molecule?
Its Time is 5.7%.

What about the Ki (Translocator protein) of the same molecule?
The Ki was 350 nM.

And the IC50 (Adrenergic receptor beta)?
The IC50 was over 1000 nM.

And the IC50 [10]?
Its IC50 is over 1000 nM.

What about the IC50 [11] of the same molecule?
The IC50 was over 1000 nM.

And the IC50 (Cannabinoid receptor 1)?
Its IC50 is over 1000 nM.

And the IC50 [12]?
The IC50 was over 1000 nM.

Which IC50 [1] does the source give for `CCCCCCN(CCCCCC)C(=O)Cc1c(-c2ccc(F)cc2)[nH]c2ccc(Cl)cc12` here?
Its IC50 is over 1000 nM.

And the IC50 [3]?
The IC50 was over 1000 nM.

And the IC50 [4]?
The IC50 was over 1000 nM.

What about the IC50 [5] of the same molecule?
The IC50 was over 1000 nM.

And the IC50 [6]?
Its IC50 is over 1000 nM.

And the IC50 [7]?
The IC50 was over 1000 nM.

And the IC50 [8]?
The IC50 was over 1000 nM.

What about the IC50 (Glutamate NMDA receptor) of the same molecule?
The IC50 was over 1000 nM.

And the IC50 [9]?
Its IC50 is over 1000 nM.

What about the Ki (Translocator protein) of the same molecule?
Its Ki is 2.3 nM.

What about the IC50 (Adrenergic receptor beta) of the same molecule?
The IC50 was over 1000 nM.

What about the IC50 [10] of the same molecule?
The IC50 was over 1000 nM.

And the IC50 [11]?
The IC50 was over 1000 nM.

And the IC50 (Cannabinoid receptor 1)?
Its IC50 is over 1000 nM.

What about the IC50 [16] of the same molecule?
Its IC50 is over 1000 nM.

What about the IC50 [17] of the same molecule?
Its IC50 is over 1000 nM.

And the IC50 [12]?
The IC50 was over 1000 nM.

And the IC50 (Opioid receptor)?
The IC50 was over 1000 nM.

What about the No. of entries (Rattus norvegicus [19]) of the same molecule?
Its No. of entries is 0.4.

And the Time (Rattus norvegicus [19])?
Its Time is 0.4%.
